This is an account of results in ChEMBL document CHEMBL1156628, “Further studies on lead compounds containing the opioid pharmacophore Dmt-Tic” (J Med Chem, 2008).

Activity calls are given as the source filed them. Where a SMILES comes first, the peptide text is derived from it. [ ]: non-standard residue; d: D form. The star is where a group is joined. Dmt = Cc1cc(O)cc(C)c1C[C@H](N)C(=O)O; Tic = O=C(O)[C@@H]1Cc2ccccc2CN1; NHBn = c1ccc(CN*)cc1; NHPh = c1ccc(N*)cc1

Series [1] has as its target Delta-type opioid receptor (Rattus norvegicus, UniProt P33533). The series is described as follows: Displacement of [3H]deltorphin2 from delta opioid receptor in Sprague-Dawley rat brain P2 synaptosomal membrane. In short, it runs like this:
(§1)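 Competition binding to Sprague-Dawley rat brain P2 synaptosomal membranes, preincubated to strip endogenous opioids and stored at −80 °C in buffered 20% glycerol. Incubated at equilibrium for 2.5 h at 23 °C. Separated on polyethylenimine-soaked (0.1%) glass-fibre filters washed three times in ice-cold buffered BSA. Duplicates at five to eight doses, 3–5 independent membrane preparations; Ki by Cheng–Prusoff, mean ± SE.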

In series [2] the target is Delta-type opioid receptor (Mus musculus, UniProt P32300). In words: Antagonist activity at delta opioid receptor in mouse vas deferens assessed as effect on deltorphin 2-induced response. In kind it is functional, tissue-based. The settings on record: read-out: pA2 (converted). In outline: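 Single mouse vas deferens suspended in an organ bath in balanced physiological salt buffer, pH 7.5. Agonism measured as inhibition of electrically evoked contraction, with IC50 taken from dose-response curves; DPDPE was the internal standard. Antagonism tested against deltorphin II and given as pA2 (Schild plot / Kosterlitz and Watt method). Values are mean ± SE of separate tissue assays.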

The next series has as its target Mu-type opioid receptor (Rattus norvegicus, UniProt P33535). The series is described as follows: Displacement of [3H]DAMGO from mu opioid receptor in Sprague-Dawley rat brain P2 synaptosomal membrane. In short, it runs like this: as §1
For another series, the species on record is Rattus norvegicus. The series is described as follows: Selectivity ratio of Ki for mu opioid receptor in Sprague-Dawley rat brain to Ki for delta opioid receptor in Sprague-Dawley rat brain.
The subject of a further series is Brain. In words: Stability in Swiss mouse brain after 2 hrs. In kind it is ADME, tissue-based.
The test system of series [3] is Mus musculus. The series is described as follows: Toxicity in icv dosed Swiss-Webster mouse assessed as induction of convulsion. In kind it is organism-based. The settings on record: in vivo, icv_or_intrathecal.
Series [4] relates to Mus musculus. The series is described as follows: Analgesic activity in icv dosed Swiss-Webster mouse by tail flick test. In kind it is functional, organism-based. (In general: In hot-plate and tail-flick tests a longer latency is read as antinociception.)
The subject of series [5] is Mus musculus. In words: Toxicity in Swiss-Webster mouse assessed as induction of sedation at 10 ug, icv. In kind it is organism-based. Conditions: in vivo, icv_or_intrathecal.
For series [6], the system named is Mus musculus. In words: Antinociceptive activity in Swiss-Webster mouse at 10 ug, icv after 10 mins by hot plate test in presence of naltrindole. In kind it is functional, organism-based. In short, it runs like this:
(§2)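 Mice given sc naltrindole (3 mg/kg) or naloxone (10 mg/kg), then 20 min later 10 µg/mouse icv in 5 μL saline. Nociception measured by hot-plate (55 °C, latency to jump/lick/paw-shake, 30 s cut-off, every 10 min) or tail-flick.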

Series [7] has as its system Mus musculus. The series is described as follows: Antinociceptive activity in Swiss-Webster mouse at 10 ug, icv after 10 mins by hot plate test in presence of naloxone. In kind it is functional, organism-based. In outline: as §2
Series [8] deals with Mus musculus. In words: Analgesic activity in icv dosed Swiss-Webster mouse after 10 mins by hot plate test. In kind it is functional, organism-based. In outline: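 Male Swiss-Webster mice (20–25 g) given 5 μL of peptide in saline icv at bregma; only mice with a correct needle tract were counted. For hot plate: 55 ± 0.1 °C, start 10 min post-dose, latency to jump, lick or shake hind paw, 30 s cut-off, repeated every 10 min.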

The test system of series [9] is Mus musculus. In words: Antinociceptive activity in Swiss-Webster mouse at 10 ug, icv by tail flick test in presence of naltrindole. In kind it is functional, organism-based. In outline: as §2
The subject of series [10] is Mus musculus. The series is described as follows: Antinociceptive activity in Swiss-Webster mouse at 10 ug, icv by tail flick test in presence of naloxone. In kind it is functional, organism-based. In short, it runs like this:
as §2

The test system of another series is Plasma. The series is described as follows: Stability in Swiss mouse plasma after 4 hrs. In kind it is ADME, cell-free.
Series [11] deals with Mus musculus. The series is described as follows: Toxicity in Swiss-Webster mouse assessed as induction of agitated behavior at 10 ug, icv. In kind it is organism-based. The settings on record: in vivo, icv_or_intrathecal.

One may read the Ki as a dissociation constant, usually derived from enzyme kinetics or from competition with a known ligand. The low end stands for higher affinity, the high end for lower affinity.

Delta-type opioid receptor (Mus musculus, UniProt P32300), sequence (P32300 whole entry): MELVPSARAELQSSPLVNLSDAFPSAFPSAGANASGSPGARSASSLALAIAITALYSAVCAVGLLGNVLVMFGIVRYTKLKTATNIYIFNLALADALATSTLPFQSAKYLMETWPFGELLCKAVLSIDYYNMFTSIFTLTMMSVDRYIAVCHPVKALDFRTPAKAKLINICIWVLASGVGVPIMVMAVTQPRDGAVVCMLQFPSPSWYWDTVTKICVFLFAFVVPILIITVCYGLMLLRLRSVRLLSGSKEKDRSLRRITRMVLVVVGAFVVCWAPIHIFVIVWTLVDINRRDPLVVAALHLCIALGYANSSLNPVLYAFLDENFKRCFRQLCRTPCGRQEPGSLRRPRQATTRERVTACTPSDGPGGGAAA
Mu-type opioid receptor, sequence (P33535 whole entry): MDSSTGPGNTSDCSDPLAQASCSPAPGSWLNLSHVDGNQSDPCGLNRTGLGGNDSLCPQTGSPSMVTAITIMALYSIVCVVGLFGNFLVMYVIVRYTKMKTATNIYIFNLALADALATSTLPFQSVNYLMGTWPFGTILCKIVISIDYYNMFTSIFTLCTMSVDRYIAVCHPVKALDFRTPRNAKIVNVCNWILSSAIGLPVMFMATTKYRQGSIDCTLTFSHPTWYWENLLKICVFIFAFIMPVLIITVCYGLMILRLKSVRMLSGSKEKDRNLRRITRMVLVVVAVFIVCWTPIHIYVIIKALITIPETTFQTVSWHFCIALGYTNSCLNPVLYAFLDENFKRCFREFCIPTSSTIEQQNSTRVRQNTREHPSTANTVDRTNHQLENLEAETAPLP
Delta-type opioid receptor (Rattus norvegicus, UniProt P33533), sequence (P33533 whole entry): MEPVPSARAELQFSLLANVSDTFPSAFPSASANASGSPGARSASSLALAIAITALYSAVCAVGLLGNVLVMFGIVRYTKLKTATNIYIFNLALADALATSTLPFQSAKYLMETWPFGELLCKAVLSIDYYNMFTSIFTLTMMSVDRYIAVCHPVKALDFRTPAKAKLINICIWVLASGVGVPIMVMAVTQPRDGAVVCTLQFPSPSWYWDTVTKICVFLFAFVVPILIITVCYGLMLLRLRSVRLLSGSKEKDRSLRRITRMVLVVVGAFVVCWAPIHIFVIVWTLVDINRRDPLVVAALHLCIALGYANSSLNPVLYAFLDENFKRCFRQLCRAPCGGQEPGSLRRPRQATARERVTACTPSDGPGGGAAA

Regarding `Cc1cc(O)cc(C)c1C[C@H](N)C(=O)N1Cc2ccccc2C[C@H]1C(=O)N[C@@H](CC(=O)O)C(=O)NCc1ccccc1` (H-[Dmt]-[Tic]-Asp-NHBn), the Ki in series [1] worked out at 0.054 nM; on Mu-type opioid receptor, 309 nM. Moreover, the Kb in series [2] is 2.95 nM.

As for `Cc1cc(O)cc(C)c1C[C@H](N)C(=O)N1Cc2ccccc2C[C@H]1C(=O)N[C@H](CC(=O)O)C(=O)N(C)c1ccccc1`, the Ki is 0.084 nM in series [1] and 45 nM on Mu-type opioid receptor. Also, the Kb in series [2] was 8.71 nM. Further, in the series filed under Rattus norvegicus, the Ratio Ki was 536.

Consider `Cc1cc(O)cc(C)c1C[C@H](N)C(=O)N1Cc2ccccc2C[C@H]1C(=O)NCC(=O)N(C)c1ccccc1`, for which the Ki was determined as 0.143 nM in series [1] and 1.75 nM on Mu-type opioid receptor. In addition, in series [2], the Kb is 1.58 nM. In addition, in the series filed under Rattus norvegicus, the Ratio Ki came to 12.

As to `Cc1cc(O)cc(C)c1C[C@H](N)C(=O)N1Cc2ccccc2C[C@H]1C(=O)NCC(=O)NCc1ccccc1` (H-[Dmt]-[Tic]-Gly-NHBn), in the series filed under Rattus norvegicus, the Ratio Ki turned out to be 5.

In the case of `Cc1cc(O)cc(C)c1C[C@H](N)C(=O)N1Cc2ccccc2C[C@H]1C(=O)N[C@@H](CC(=O)O)c1nc2ccccc2n1C`, the Stability result in the series with Brain and in the series with Plasma was “Stable” in each case. Moreover, the Activity result with Mus musculus [3] was “Toxic”; in the series with Mus musculus [4] it was “Dose-dependent effect”; with Mus musculus [5], “Toxic”; in the series with Mus musculus [8], “Dose-dependent effect”. Also, the Ki in series [1] was determined as 0.059 nM; at Mu-type opioid receptor, 5.93 nM. For the same compound, the outcome with Mus musculus [6] and in the series on Mus musculus [7] was Active. The Kb in series [2] is 0.126 nM. The outcome in the series with Mus musculus [9] and in the series with Mus musculus [10] was inactive. The Ratio Ki in the series listed under Rattus norvegicus is 101.

As to `Cc1cc(O)cc(C)c1C[C@H](N)C(=O)N1Cc2ccccc2C[C@H]1C(=O)N[C@@H](CC(=O)O)C(=O)N(C)c1ccccc1`, the Ki in series [1] was 0.186 nM; at Mu-type opioid receptor, 364 nM. Besides, in [2], the Kb is 1.78 nM. Also, the Ratio Ki in the series filed under Rattus norvegicus was determined as 1960.

For `Cc1cc(O)cc(C)c1C[C@H](N)C(=O)N1Cc2ccccc2C[C@H]1C(=O)NCC(=O)Nc1ccccc1` (H-[Dmt]-[Tic]-Gly-NHPh), the Ratio Ki in the series filed under Rattus norvegicus amounted to 4.

In the case of `Cc1cc(O)cc(C)c1C[C@H](N)C(=O)N1Cc2ccccc2C[C@H]1C(=O)N[C@@H](CC(=O)O)c1nc2ccccc2[nH]1`, the Stability result in the series on Brain and in the series on Plasma was “Stable” throughout. Also, the Activity result is “Toxic” in the series with Mus musculus [3], “Dose-dependent effect” in the series on Mus musculus [4], “Dose-dependent effect” in the series on Mus musculus [8] and “Toxic” with Mus musculus [11]. Further, the result in the series on Mus musculus [6] and in the series with Mus musculus [7] was Active. The Kb in series [2] is 0.126 nM. For the same compound, the outcome in the series on Mus musculus [9] and with Mus musculus [10] was inactive. The Ratio Ki in the series filed under Rattus norvegicus was determined as 122.

On to `Cc1cc(O)cc(C)c1C[C@H](N)C(=O)N1Cc2ccccc2C[C@H]1C(=O)N[C@H](CC(=O)O)c1nc2ccccc2[nH]1`, for which the Ki in series [1] worked out at 0.067 nM; at Mu-type opioid receptor, 16.1 nM. Further, in the series filed under Rattus norvegicus, the Ratio Ki stood at 240.

`Cc1cc(O)cc(C)c1C[C@H](N)C(=O)N1Cc2ccccc2C[C@H]1C(=O)N[C@H](CC(=O)O)c1nc2ccccc2n1C`: the Ki in series [1] stood at 0.07 nM; on Mu-type opioid receptor, 11.8 nM. Further, the Kb in series [2] was 0.224 nM. Moreover, the Ratio Ki in the series listed under Rattus norvegicus stood at 169.

With `Cc1cc(O)cc(C)c1C[C@H](N)C(=O)N1Cc2ccccc2C[C@H]1C(=O)N[C@H](CC(=O)O)C(=O)Nc1ccccc1`, the Ki in [1] came out at 0.058 nM; at Mu-type opioid receptor, 7.49 nM. For the same compound, the Kb in series [2] is 2.4 nM. Moreover, the Ratio Ki in the series filed under Rattus norvegicus stood at 129.

`Cc1cc(O)cc(C)c1C[C@H](N)C(=O)N1Cc2ccccc2C[C@H]1C(=O)N[C@@H](CC(=O)O)C(=O)Nc1ccccc1`: the Ki in series [1] was 0.036 nM; at Mu-type opioid receptor, 10.8 nM. Further, the Kb in series [2] is 0.398 nM. The Ratio Ki in the series listed under Rattus norvegicus was 300.
